Test results published in article PMC9488007 (Environmental Science and Ecotechnology, 2020).
Values after ≈ are worked out from the molar mass of the structure shown. Values joined by “and” are separate entries in the source; they are usually repeats but may differ in a detail not shown here. Equal entries are not always repeated. Where two headings read alike, the source gives them in different places.

Tests used:
[1] = Desorption kinetics of bisphenols from bisphenol-attached PVC microplastics; assay type: physicochemical
In short: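 Bisphenol-loaded PVC from the adsorption step was placed in water or simulated intestinal fluid (NaCl 0.12 M, Na2CO3 0.02 M, sodium taurocholate 15.5 mM) in sealed 1 L glass bottles. Bottles were agitated rotationally at 200 rpm in an oil bath. Bisphenol was measured in filtered supernatant at intervals from 0 to 75 h. Run in triplicate.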

[2] = water, ref Wu et al.^3; cited from earlier work
[3] = Adsorption of bisphenols onto PVC microplastics; assay type: physicochemical; conditions: 1.5 g PVC microplastics in 1 L, 48 h, room temperature
In short: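 Each bisphenol was dissolved in ethanol, then diluted in a 1 L glass bottle to initial concentrations of 0 to 1.0 mg L-1. PVC microplastics were added, and bottles were shaken at 200 rpm until adsorption equilibrium. Supernatants were filtered through a glass microfiber filter before bisphenol quantification. Run in triplicate.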

Desorption isotherms = assay type: physicochemical
[4] = system: human breast adenocarcinoma cells, MCF-7; experiment: cells; assay type: cell-based; conditions: for Cytotoxicity (proliferation reduction), MCF-7: high concentration (2 mg L^−1)
[5] = system: grass carp hepatocyte cell line, L8824; experiment: cells; assay type: cell-based; conditions: for Cytotoxicity (proliferation reduction), L8824: high concentration (2 mg L^−1)
[6] = Physicochemical properties of the five bisphenols; conditions: calculated from log Kow and pKa
[7] = Homo sapiens, MCF7, 72 h, read-out: IC50 to MCF-7, 72 h exposure, 311 K, MTT
[8] = calculated for concentration desorbed in warm-I
[9] = calculated for concentration desorbed in water
[10] = read-out: IC50 to MCF-7, 72 h exposure, 311 K, MTT
[11] = Hepatocyte, 72 h, read-out: IC50 to L8824, 72 h exposure, 291 K, MTT
[12] = read-out: IC50 to L8824, 72 h exposure, 291 K, MTT

SMILES	Fslow, slow fraction ([1]; cold-I, pH 7.5, 291 K)	Fvs, very slow fraction ([1]; cold-I, pH 7.5, 291 K)	krap, rapid desorption rate constant ([1]; cold-I, pH 7.5, 291 K)	kslow, slow desorption rate constant ([1]; cold-I, pH 7.5, 291 K)	kvs, very slow desorption rate constant ([1]; cold-I, pH 7.5, 291 K)	Fslow, slow fraction ([1]; warm-I, pH 6.5, 311 K)	Fvs, very slow fraction ([1]; warm-I, pH 6.5, 311 K)	krap, rapid desorption rate constant ([1]; warm-I, pH 6.5, 311 K)	kslow, slow desorption rate constant ([1]; warm-I, pH 6.5, 311 K)	kvs, very slow desorption rate constant ([1]; warm-I, pH 6.5, 311 K)	Fslow, slow fraction ([1]; water, pH 7.0, 291 K)	Fvs, very slow fraction ([1]; water, pH 7.0, 291 K)	krap, rapid desorption rate constant ([1]; water, pH 7.0, 291 K)	kslow, slow desorption rate constant ([1]; water, pH 7.0, 291 K)	kvs, very slow desorption rate constant ([1]; water, pH 7.0, 291 K)	kFa, Freundlich constant for adsorption [2] [mg^−1/n·L^−1/n·g^−1]	n, surface heterogeneity constant (adsorption) [2]	amount of bisphenol adsorbed on the PVC [3] [mg/g]	kFd, Freundlich constant for desorption (Desorption isotherms; warm-I (Table 2)) [mg^−1/n·L^−1/n·g^−1]	n, surface heterogeneity constant (desorption) (Desorption isotherms; warm-I (Table 2))	also measured
Oc1ccc(C(c2ccc(O)cc2)(C(F)(F)F)C(F)(F)F)cc1 [BPAF, bisphenol AF]	0.409±0.002	0.003±0.001	1.007±0.318 10^-2 h^-1	9.957±0.755 10^-4 h^-1	<0.01 10^-5 h^-1	0.315±0.007	<0.001	2.609±0.521 10^-2 h^-1	13.80±2.684 10^-4 h^-1	<0.01 10^-5 h^-1	0.272±0.010	0.068±0.002	0.794±0.230 10^-2 h^-1	5.983±0.498 10^-4 h^-1	6.314±0.606 10^-5 h^-1	1.458	1.14	0.24	0.465	1.154	HI, hysteresis index (Desorption isotherms; warm-I): <0; HI, hysteresis index (Desorption isotherms; water): 0.326; kFd, Freundlich constant for desorption (Desorption isotherms; water (Table 2)): 1.933 mg^−1/n·L^−1/n·g^−1; n, surface heterogeneity constant (desorption) (Desorption isotherms; water (Table 2)): 1.155; IC50 [4, 7]: 2.65 ± 1.34 µg/mL; Cytotoxicity (proliferation reduction), MCF-7 [4, 8]: 36.87%; Cytotoxicity (proliferation reduction), MCF-7 [4, 9]: 24.19%; IC50 [4, 10]: 7.87 ± 3.98 µM; IC50 [5, 11]: 1.15 ± 0.18 µg/mL; Cytotoxicity (proliferation reduction), L8824 [5, 8]: 46.31%; Cytotoxicity (proliferation reduction), L8824 [5, 9]: 32.70%
O=S(=O)(c1ccc(O)cc1)c1ccc(O)cc1 [BPS, bisphenol S]	0.383±0.001	0.085±0.002	0.587±0.228 10^-2 h^-1	7.612±0.336 10^-4 h^-1	12.03±0.685 10^-5 h^-1	0.325±0.005	<0.001	1.497±0.391 10^-2 h^-1	10.00±1.191 10^-4 h^-1	11.338±0.322 10^-5 h^-1	0.410±0.007	0.028±0.002	0.580±0.174 10^-2 h^-1	6.789±0.198 10^-4 h^-1	<0.01 10^-5 h^-1	0.503	1.15	0.15	0.341	1.207	kFd, Freundlich constant for desorption (Desorption isotherms; water (Table 2)): 0.602 mg^−1/n·L^−1/n·g^−1; IC50 to MCF-7 ([4]; 72 h exposure, 311 K, MTT): 14.50 ± 1.95 mg/L (≈ 57.9 µM); IC50 [4, 10]: 57.9 ± 7.76 µM; IC50 to L8824 ([5]; 72 h exposure, 291 K, MTT): 8.98 ± 1.51 mg/L (≈ 35.9 µM); IC50 [5, 12]: 35.9 ± 6.01 µM
CC(C)(c1ccc(O)cc1)c1ccc(O)cc1 [BPA, bisphenol A]	0.395±0.003	0.043±0.005	0.809±0.302 10^-2 h^-1	10.90±0.407 10^-4 h^-1	9.442±0.716 10^-5 h^-1	0.303±0.046	0.019±0.003	2.163±0.456 10^-2 h^-1	11.40±0.898 10^-4 h^-1	9.069±0.647 10^-5 h^-1	0.284±0.004	0.076±0.004	0.746±0.206 10^-2 h^-1	5.979±0.555 10^-4 h^-1	6.997±0.788 10^-5 h^-1	0.801	1.21	0.19	0.398	1.218	HI, hysteresis index (Desorption isotherms; warm-I): <0; HI, hysteresis index (Desorption isotherms; water): 0.289; kFd, Freundlich constant for desorption (Desorption isotherms; water (Table 2)): 1.033 mg^−1/n·L^−1/n·g^−1; n, surface heterogeneity constant (desorption) (Desorption isotherms; water (Table 2)): 1.512; log Dow [6]: 3.32; IC50 ([4]; Homo sapiens, MCF7, 72 h, read-out: IC50 to MCF-7): 36.9 µM and 8.42 µg/mL; Cytotoxicity (proliferation reduction), MCF-7 [4, 8]: 21.75%; Cytotoxicity (proliferation reduction), MCF-7 [4, 9]: 12.36%; IC50 ([5]; Hepatocyte, 72 h, read-out: IC50 to L8824): 16.2 µM and 3.7 µg/mL; Cytotoxicity (proliferation reduction), L8824 [5, 8]: 29.75%; Cytotoxicity (proliferation reduction), L8824 [5, 9]: 20.08%
CCC(C)(c1ccc(O)cc1)c1ccc(O)cc1 [BPB, bisphenol B]	0.456±0.005	0.059±0.001	0.864±0.209 10^-2 h^-1	10.80±0.737 10^-4 h^-1	7.718±0.488 10^-5 h^-1	0.308±0.003	0.010±0.001	2.479±0.452 10^-2 h^-1	18.90±2.818 10^-4 h^-1	<0.01 10^-5 h^-1	0.293±0.006	0.046±0.002	0.777±0.285 10^-2 h^-1	6.751±0.274 10^-4 h^-1	6.992±0.534 10^-5 h^-1	1.182	1.16	0.23	0.428	1.179	HI, hysteresis index (Desorption isotherms; warm-I): <0; HI, hysteresis index (Desorption isotherms; water): 0.304; kFd, Freundlich constant for desorption (Desorption isotherms; water (Table 2)): 1.542 mg^−1/n·L^−1/n·g^−1; n, surface heterogeneity constant (desorption) (Desorption isotherms; water (Table 2)): 1.237; IC50 [4, 7]: 21.6 µM and 5.25 µg/mL; Cytotoxicity (proliferation reduction), MCF-7 [4, 8]: 29.53%; Cytotoxicity (proliferation reduction), MCF-7 [4, 9]: 18.79%; IC50 [5, 11]: 2.34 ± 0.23 µg/mL; Cytotoxicity (proliferation reduction), L8824 [5, 8]: 36.95%; Cytotoxicity (proliferation reduction), L8824 [5, 9]: 26.25%; IC50 [5, 12]: 9.67 ± 0.92 µM
